# Test results published in ChEMBL document CHEMBL3046552, “Synthesis and antiviral bioactivities of 2-cyano-3-substituted-amino(phenyl) methylphosphonylacrylates (acrylamides) containing alkoxyethyl moieties” (2010).
# Legend:
# Format in all cases: functional
# Tobacco mosaic virus [1] = assay: In vivo antiviral activity against Tobacco mosaic virus (TMV) infected left side of tobacco leaves assessed as inactivation effect by decreasing local lesion number at 500 mg/l co-incubated with virus for 30 min before inoculation onto leaves measured at 3-4 days after viral challenge
# How it was run: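 TMV, purified from infected N. tabacum leaves by grinding in phosphate buffer and PEG precipitation at 4 °C, was mixed with an equal volume of compound solution for 30 min. The mixture was inoculated on the left half of the leaf and a solvent-virus mixture on the right half as control. Local lesions recorded 3-4 days later.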
# Tobacco mosaic virus [2] = assay: In vivo antiviral activity against Tobacco mosaic virus (TMV) infected left side of tobacco leaves assessed as curative effect by decreasing local lesion number at 500 mg/l treated after viral inoculation measured at 3-4 days after viral challenge
# How it was run: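 Curative mode: N. tabacum leaves of the same age; compound solution smeared on left half, solvent on right half as control. Local lesions counted 3-4 days after inoculation; three repeats per compound. Inhibition rate derived from average lesion numbers of treated versus untreated control halves. TMV purified from infected leaves (PEG precipitation, 4 °C).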
# Tobacco mosaic virus [3] = assay: In vivo antiviral activity against Tobacco mosaic virus (TMV) infected left side of tobacco leaves assessed as protective effect by decreasing local lesion number at 500 mg/l treated 12 hr before viral inoculation measured at 3-4 days after viral challenge
# How it was run: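 Protective mode: compound solution smeared on the left half of same-age N. tabacum leaves, solvent on the right half as control. After 12 h, the leaves were dusted with silicon carbide and brush-inoculated with TMV at 6 × 10^-3 mg/mL. Local lesions counted 3-4 days after inoculation.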
compound,measurement,setting,value
CCOCCOP(=O)(OCCOCC)C(N/C(SC)=C(/C#N)C(=O)OCCOc1ccccc1)c1ccccc1 (stereo not given),inhibition in vivo at 500 µg/mL,Tobacco mosaic virus [1],31.9%
same,inhibition in vivo at 500 µg/mL,Tobacco mosaic virus [2],44.1%
same,inhibition in vivo at 500 µg/mL,Tobacco mosaic virus [3],3.8%
COCCOP(=O)(OCCOC)C(N/C(SC)=C(/C#N)C(=O)OC)c1ccccc1 (stereo not given),inhibition in vivo at 500 µg/mL,Tobacco mosaic virus [1],0%
same,inhibition in vivo at 500 µg/mL,Tobacco mosaic virus [2],28.8%
same,inhibition in vivo at 500 µg/mL,Tobacco mosaic virus [3],0%
COCCOP(=O)(OCCOC)C(N/C(SC)=C(/C#N)C(=O)OCCOc1ccccc1)c1ccccc1 (stereo not given),inhibition in vivo at 500 µg/mL,Tobacco mosaic virus [1],21%
same,inhibition in vivo at 500 µg/mL,Tobacco mosaic virus [2],31%
same,inhibition in vivo at 500 µg/mL,Tobacco mosaic virus [3],14.4%
CCOCCOC(=O)/C(C#N)=C(\NC(c1ccccc1F)P(=O)(OCCOC)OCCOC)SC (stereo not given),inhibition in vivo at 500 µg/mL,Tobacco mosaic virus [1],33.3%
same,inhibition in vivo at 500 µg/mL,Tobacco mosaic virus [2],31.4%
same,inhibition in vivo at 500 µg/mL,Tobacco mosaic virus [3],21.9%
COCCOC(=O)/C(C#N)=C(\NC(c1ccccc1F)P(=O)(OCCOC)OCCOC)SC (stereo not given),inhibition in vivo at 500 µg/mL,Tobacco mosaic virus [1],0%
same,inhibition in vivo at 500 µg/mL,Tobacco mosaic virus [2],9.9%
same,inhibition in vivo at 500 µg/mL,Tobacco mosaic virus [3],0%
CCOCCOP(=O)(OCCOCC)C(N/C(SC)=C(/C#N)C(=O)OC)c1ccccc1F (stereo not given),inhibition in vivo at 500 µg/mL,Tobacco mosaic virus [1],12%
same,inhibition in vivo at 500 µg/mL,Tobacco mosaic virus [2],33%
same,inhibition in vivo at 500 µg/mL,Tobacco mosaic virus [3],0%
CCOCCOP(=O)(OCCOCC)C(N/C(SC)=C(/C#N)C(=O)OCC)c1ccccc1 (stereo not given),inhibition in vivo at 500 µg/mL,Tobacco mosaic virus [1],35.4%
same,inhibition in vivo at 500 µg/mL,Tobacco mosaic virus [2],51.1%
same,inhibition in vivo at 500 µg/mL,Tobacco mosaic virus [3],45.9%
CCOCCOP(=O)(OCCOCC)C(N/C(SC)=C(/C#N)C(=O)NCc1ccccc1)c1ccccc1 (stereo not given),inhibition in vivo at 500 µg/mL,Tobacco mosaic virus [1],40.1%
same,inhibition in vivo at 500 µg/mL,Tobacco mosaic virus [2],47.3%
same,inhibition in vivo at 500 µg/mL,Tobacco mosaic virus [3],34.5%
CCOCCOP(=O)(OCCOCC)C(N/C(SC)=C(/C#N)C(=O)NCc1ccccc1)c1ccccc1F (stereo not given),inhibition in vivo at 500 µg/mL,Tobacco mosaic virus [1],79.9%
same,inhibition in vivo at 500 µg/mL,Tobacco mosaic virus [2],54.3%
same,inhibition in vivo at 500 µg/mL,Tobacco mosaic virus [3],55.4%
CNCC(=O)N[C@@H](CO)C(=O)N[C@H]1[C@H](O)[C@@H](O)[C@H](n2ccc(N)nc2=O)O[C@@H]1C(N)=O [NINGNANMYCIN],inhibition in vivo at 500 µg/mL,Tobacco mosaic virus [1],96%
same,inhibition in vivo at 500 µg/mL,Tobacco mosaic virus [2],58.9%
same,inhibition in vivo at 500 µg/mL,Tobacco mosaic virus [3],57.7%
COCCOC(=O)/C(C#N)=C(\NC(c1ccccc1)P(=O)(OCCOC)OCCOC)SC (stereo not given),inhibition in vivo at 500 µg/mL,Tobacco mosaic virus [1],41.9%
same,inhibition in vivo at 500 µg/mL,Tobacco mosaic virus [2],43.1%
same,inhibition in vivo at 500 µg/mL,Tobacco mosaic virus [3],40%
COCCOP(=O)(OCCOC)C(N/C(SC)=C(/C#N)C(=O)OC)c1ccccc1F (stereo not given),inhibition in vivo at 500 µg/mL,Tobacco mosaic virus [1],41%
same,inhibition in vivo at 500 µg/mL,Tobacco mosaic virus [2],34.5%
same,inhibition in vivo at 500 µg/mL,Tobacco mosaic virus [3],22%
COCCOP(=O)(OCCOC)C(N/C(SC)=C(/C#N)C(=O)NCc1ccccc1)c1ccccc1F (stereo not given),inhibition in vivo at 500 µg/mL,Tobacco mosaic virus [1],40.8%
same,inhibition in vivo at 500 µg/mL,Tobacco mosaic virus [2],28.6%
same,inhibition in vivo at 500 µg/mL,Tobacco mosaic virus [3],39.9%
COCCOP(=O)(OCCOC)C(N/C(SC)=C(/C#N)C(=O)NCc1ccccc1)c1ccccc1 (stereo not given),inhibition in vivo at 500 µg/mL,Tobacco mosaic virus [1],32.1%
same,inhibition in vivo at 500 µg/mL,Tobacco mosaic virus [2],29.6%
same,inhibition in vivo at 500 µg/mL,Tobacco mosaic virus [3],39.7%
CCOCCOP(=O)(OCCOCC)C(N/C(SC)=C(/C#N)C(=O)OCCOC)c1ccccc1 (stereo not given),inhibition in vivo at 500 µg/mL,Tobacco mosaic virus [1],78.9%
same,inhibition in vivo at 500 µg/mL,Tobacco mosaic virus [2],58.8%
same,inhibition in vivo at 500 µg/mL,Tobacco mosaic virus [3],60.2%
